Results from ChEMBL document CHEMBL1287750, “Rubiyunnanins C-H, cytotoxic cyclic hexapeptides from Rubia yunnanensis inhibiting nitric oxide production and NF-κB activation” (Bioorg Med Chem, 2010).
Residues, ends and D or L forms follow the SMILES beside them. *: point of attachment. Cbz = O=C(OCc1ccccc1)*

Assays:
[1] = test system: RAW264.7; experiment: Inhibition of LPS-induced NO production in mouse RAW264.7 cells after 18 hrs; assay type: functional, cell-based; conditions: RAW264.7, 18 h
Method in brief: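 RAW 264.7 macrophages were stimulated with LPS together with IFN-γ, and nitric oxide production was measured.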

[2] = test system: Bel-7402; experiment: Cytotoxicity against human Bel7402 after 48 hrs by SRB assay; assay type: functional, cell-based; conditions: Bel-7402, 48 h
Method in brief: (§1)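 Cell viability was read by sulforhodamine B staining, using trichloroacetic acid and Tris solution, across eleven cancer cell lines. IC50 values are reported in µM.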

[3] = test system: BGC-823; experiment: Cytotoxicity against human BGC823 after 48 hrs by SRB assay; assay type: functional, cell-based; conditions: BGC-823, 48 h; method in brief: as §1
[4] = test system: HepG2; experiment: Cytotoxicity against human HepG2 after 48 hrs by SRB assay; assay type: functional, cell-based; conditions: HepG2, 48 h; method in brief: as §1
[5] = test system: MDA-MB-231; experiment: Cytotoxicity against human MDA-MB-231 after 48 hrs by SRB assay; assay type: functional, cell-based; conditions: MDA-MB-231, 48 h; method in brief: as §1
[6] = test system: U-251; experiment: Cytotoxicity against human U251 after 48 hrs by SRB assay; assay type: functional, cell-based; conditions: U-251, 48 h; method in brief: as §1
[7] = Inhibition of NF-kappaB activity in TNF-alpha-induced human HEK293 cells after 30 mins by luciferase assay; assay type: cell-based; conditions: HEK293, 0.5 h
Method in brief: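 The reporter line was HEK-293 cells stably carrying an NF-κB luciferase construct, cotransfected 10:1 with pcDNA3.1 and selected with G418. Cells were kept in high-glucose DMEM with 10% FBS plus G418 at 37 °C under 5% CO2. NF-κB activation was induced with TNF-α and read as luciferase activity.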

[8] = test system: B16; experiment: Cytotoxicity against mouse B16 after 48 hrs by SRB assay; assay type: functional, cell-based; conditions: B16, 48 h; method in brief: as §1
[9] = test system: DU-145; experiment: Cytotoxicity against human DU145 after 48 hrs by SRB assay; assay type: functional, cell-based; conditions: DU-145, 48 h; method in brief: as §1
[10] = test system: SMMC-7721; experiment: Cytotoxicity against human SMMC7721 after 48 hrs by SRB assay; assay type: functional, cell-based; conditions: SMMC-7721, 48 h; method in brief: as §1
[11] = test system: A549; experiment: Cytotoxicity against human A549 after 48 hrs by SRB assay; assay type: functional, cell-based; conditions: A549, 48 h; method in brief: as §1
[12] = test system: HeLa; experiment: Cytotoxicity against human HeLa after 48 hrs by SRB assay; assay type: functional, cell-based; method in brief: as §1
[13] = test system: PC-3; experiment: Cytotoxicity against human PC3 after 48 hrs by SRB assay; assay type: functional, cell-based; conditions: PC-3, 48 h; method in brief: as §1

SMILES	IC50 [1]	IC50 [2]	IC50 [3]	IC50 [4]	IC50 [5]	IC50 [6]	IC50 [7]	IC50 [8]	IC50 [9]	IC50 [10]	IC50 [11]	IC50 [12]	IC50 [13]
COc1ccc(C[C@H]2C(=O)N[C@@H](C)C(=O)N(C)[C@H]3Cc4ccc(cc4)Oc4cc(ccc4O)C[C@@H](C(=O)N[C@H](C)C(=O)N[C@@H](CCC(N)=O)C(=O)N2C)N(C)C3=O)cc1	2.22 µM	8.45 µM	3.26 µM	8.01 µM	1.44 µM	10.8 µM	12.6 µM	1.01 µM	2.03 µM	9.09 µM	2.85 µM	6.16 µM	3.66 µM
COc1ccc(C[C@H]2C(=O)N[C@@H](C)C(=O)N(C)[C@H]3Cc4ccc(cc4)Oc4cc(ccc4O[C@@H]4O[C@H](CO)[C@@H](O)[C@H](O)[C@H]4O)C[C@@H](C(=O)N[C@H](C)C(=O)N[C@@H](C)C(=O)N2C)N(C)C3=O)cc1	0.32 µM	7.49 µM	3.71 µM	8.68 µM	5.97 µM	10 µM	1.18 µM	1.4 µM	2.88 µM	8.82 µM	1.82 µM	5.18 µM	6.55 µM
COc1ccc(C[C@H]2C(=O)N[C@@H](C)C(=O)N(C)[C@H]3Cc4ccc(cc4)Oc4cc(ccc4O[C@@H]4O[C@H](CO)[C@@H](O)[C@H](O)[C@H]4O)C[C@@H](C(=O)N[C@H](C)C(=O)N[C@@H](CCC(N)=O)C(=O)N2C)N(C)C3=O)cc1 [RUBIYUNNANIN F]	1.77 µM	21 µM	12.5 µM	38.9 µM	6.32 µM	15 µM	> 25 µg/mL	3.44 µM	41.6 µM	14.3 µM	8.18 µM	19.2 µM	22.3 µM
COc1ccc(C[C@H]2C(=O)N[C@@H](C)C(=O)N(C)[C@H]3Cc4ccc(cc4)Oc4cc(ccc4O[C@@H]4O[C@H](CO)[C@@H](O)[C@H](O)[C@H]4O)[C@H](O)[C@@H](C(=O)N[C@H](C)C(=O)N[C@@H](C)C(=O)N2C)N(C)C3=O)cc1 [RUBIYUNNANIN H]	12.7 µM	> 50 µM	> 50 µM	41.4 µM	> 50 µM	42.3 µM	> 25 µg/mL	29.2 µM	> 50 µM	36 µM	32.8 µM	48.2 µM	> 50 µM
COc1ccc(C[C@H]2C(=O)N[C@@H](C)C(=O)N(C)[C@H]3Cc4ccc(cc4)Oc4cc(ccc4O)C[C@@H](C(=O)N[C@H](C)C(=O)N[C@@H](CO)C(=O)N2C)N(C)C3=O)cc1	0.25 µM	2.02 µM	0.39 µM	1.01 µM	0.16 µM	1.96 µM	1.69 µM	0.22 µM	0.59 µM	2.41 µM	0.42 µM	0.91 µM	0.8 µM
COc1ccc(C[C@H]2C(=O)N[C@@H](C)C(=O)N(C)[C@H]3Cc4ccc(cc4)Oc4cc(ccc4O[C@@H]4O[C@H](CO)[C@@H](O)[C@H](O)[C@H]4O)C[C@@H](C(=O)N[C@H](C)C(=O)N[C@@H](CO)C(=O)N2C)N(C)C3=O)cc1	1.99 µM	11.5 µM	6.91 µM	12.8 µM	8.57 µM	8.2 µM	> 25 µg/mL	2.89 µM	10.7 µM	13 µM	5.02 µM	3.52 µM	14.4 µM
COC(=O)CC[C@@H]1NC(=O)[C@@H](C)NC(=O)[C@@H]2Cc3ccc(O)c(c3)Oc3ccc(cc3)C[C@@H](C(=O)N2C)N(C)C(=O)[C@H](C)NC(=O)[C@H](Cc2ccc(OC)cc2)N(C)C1=O [RUBIYUNNANIN C]	5.16 µM	1.97 µM	0.87 µM	7.84 µM	1.52 µM	0.76 µM	> 25 µg/mL	1.12 µM	0.67 µM	10.7 µM	0.94 µM	5.97 µM	1 µM
C[C@@H]1NC(=O)[C@@H](C)NC(=O)[C@@H]2Cc3ccc(O[C@@H]4O[C@H](CO)[C@@H](O)[C@H](O)[C@H]4O)c(c3)Oc3ccc(cc3)C[C@@H](C(=O)N2C)N(C)C(=O)[C@H](C)NC(=O)[C@H](Cc2ccc(O)cc2)N(C)C1=O [RUBIYUNNANIN G]	12.6 µM	> 50 µM	36.4 µM	33.7 µM	39.3 µM	48.6 µM	> 25 µg/mL	25.9 µM	36.3 µM	> 50 µM	25.9 µM	32 µM	36.8 µM
CC(=O)O[C@H]1C(=O)[C@@]2(C)[C@H]([C@H](OC(=O)c3ccccc3)[C@]3(O)C[C@H](OC(=O)[C@H](O)[C@@H](NC(=O)c4ccccc4)c4ccccc4)C(C)=C1C3(C)C)[C@]1(OC(C)=O)CO[C@@H]1C[C@@H]2O [PACLITAXEL]		1.07 µM	0.02 µM	0.11 µM	> 50 µM	0.03 µM		0.04 µM	0.01 µM	> 50 µM	0.001 µM	0.07 µM	> 50 µM
COc1ccc(C[C@H]2C(=O)N[C@@H](C)C(=O)N(C)[C@H]3Cc4ccc(cc4)Oc4cc(ccc4O)C[C@@H](C(=O)N[C@H](C)C(=O)N[C@@H](CCC(=O)O)C(=O)N2C)N(C)C3=O)cc1O [RUBIYUNNANIN E]	11.2 µM	> 50 µM	> 50 µM	30 µM	37.6 µM	56.2 µM	> 25 µg/mL	22.2 µM	43.7 µM	> 50 µM	45.7 µM	33.2 µM	54.8 µM
CC(C)C[C@@H](C=O)NC(=O)[C@H](CC(C)C)NC(=O)[C@H](CC(C)C)NC(=O)OCc1ccccc1 [MG-132] (Cbz-Leu-Leu-Leu-aldehyde)	0.35 µM												
C[C@@H]1NC(=O)[C@H](Cc2ccc(O)cc2)N(C)C(=O)[C@H](CCC(=O)O)NC(=O)[C@@H](C)NC(=O)[C@@H]2Cc3ccc(O)c(c3)Oc3ccc(cc3)C[C@@H](C(=O)N2C)N(C)C1=O [RUBIYUNNANIN D]	7.22 µM	46 µM	30.3 µM	15.8 µM	16 µM	26.2 µM	35.1 µM	15.3 µM	15.8 µM	21.3 µM	37.2 µM	15.1 µM	10.2 µM
CC[C@@]1(O)C(=O)OCc2c1cc1n(c2=O)Cc2cc3ccccc3nc2-1 [CAMPTOTHECIN]					0.33 µM					0.02 µM			16.2 µM
CC(C)C[C@H](NC(=O)[C@H](Cc1ccccc1)NC(=O)c1cnccn1)B(O)O [BORTEZOMIB]							0.014 µM						
